Measurements from ChEMBL document CHEMBL4368872, “Synthesis and anticonvulsant activity of phenoxyacetyl derivatives of amines, including aminoalkanols and amino acids” (Medchemcomm, 2018).
Calls of active or inactive are those of the source. The calls are words filed in the database; no cut-off is given here.

What was measured:
[1] = Neurotoxicity in CF-1 mouse at 100 mg/kg, ip measured after 0.5 hrs by rotarod test; type: toxicity, organism-based; conditions: in vivo
Outline: (§1)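 Mice dosed i.p. were placed on a 1 in. knurled rod turning at 6 rpm. Toxicity was scored as failure to keep balance for at least 1 min, i.e. falling off three or more times. Results are reported as animals showing toxicity / animals tested at each time point.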

[2] = tested on: Mus musculus; assay: Anticonvulsant activity in CF-1 mouse model of maximal electroshock-induced seizure assessed as suppression of tonic hind limb extension at 100 mg/kg, ip measured at 0.25 hrs post dose; type: functional, organism-based
Outline: (§2)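 Mice dosed i.p. and given maximal electroshock at 50 mA. Read-out is protection, reported as number protected / number tested at 0.25, 0.5, 1 and 4 h after dosing.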

[3] = Neurotoxicity in CF-1 mouse at 30 mg/kg, ip measured after 0.5 hrs by rotarod test; type: toxicity, organism-based; conditions: in vivo; outline: as §1
[4] = tested on: Mus musculus; assay: Anticonvulsant activity in CF-1 mouse model of maximal electroshock-induced seizure assessed as suppression of tonic hind limb extension at 100 mg/kg, ip measured at 1 hr post dose; type: functional, organism-based; outline: as §2
[5] = tested on: Mus musculus; assay: Anticonvulsant activity in CF-1 mouse model of maximal electroshock-induced seizure assessed as suppression of tonic hind limb extension at 300 mg/kg, ip measured at 4 hrs post dose; type: functional, organism-based; outline: as §2
[6] = Neurotoxicity in CF-1 mouse at 100 mg/kg, ip measured after 0.25 hrs by rotarod test; type: toxicity, organism-based; conditions: in vivo; outline: as §1
[7] = tested on: Mus musculus; assay: Anticonvulsant activity in CF-1 mouse model of subcutaneous pentylenetetrazole-induced seizure assessed as reduction in convulsions at 30 mg/kg, ip measured at 4 hrs post dose; type: functional, organism-based
Outline: (§3)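 Mice dosed i.p., then given pentylenetetrazole 85 mg/kg in 0.9% NaCl s.c. into the posterior midline of the neck. Seizures watched for at least 30 min. Scored as protected / tested at 0.5 and 4 h.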

[8] = tested on: Mus musculus; assay: Anticonvulsant activity in CF-1 mouse model of maximal electroshock-induced seizure assessed as suppression of tonic hind limb extension at 100 mg/kg, ip measured at 0.5 hrs post dose; type: functional, organism-based; outline: as §2
[9] = tested on: Mus musculus; assay: Anticonvulsant activity in CF-1 mouse model of maximal electroshock-induced seizure assessed as suppression of tonic hind limb extension at 30 mg/kg, ip measured at 0.5 hrs post dose; type: functional, organism-based; outline: as §2
[10] = Neurotoxicity in CF-1 mouse at 30 mg/kg, ip measured after 4 hrs by rotarod test; type: toxicity, organism-based; conditions: in vivo; outline: as §1
[11] = Neurotoxicity in CF-1 mouse at 300 mg/kg, ip measured after 4 hrs by rotarod test; type: toxicity, organism-based; conditions: in vivo; outline: as §1
[12] = tested on: Mus musculus; assay: Anticonvulsant activity in CF-1 mouse model of subcutaneous pentylenetetrazole-induced seizure assessed as reduction in convulsions at 300 mg/kg, ip measured at 0.5 hrs post dose; type: functional, organism-based; outline: as §3
[13] = Neurotoxicity in CF-1 mouse at 100 mg/kg, ip measured after 4 hrs by rotarod test; type: toxicity, organism-based; conditions: in vivo; outline: as §1
[14] = tested on: Mus musculus; assay: Anticonvulsant activity in CF-1 mouse model of maximal electroshock-induced seizure assessed as suppression of tonic hind limb extension at 100 mg/kg, ip measured at 4 hrs post dose; type: functional, organism-based; outline: as §2
[15] = tested on: Mus musculus; assay: Anticonvulsant activity in CF-1 mouse model of subcutaneous pentylenetetrazole-induced seizure assessed as reduction in convulsions at 300 mg/kg, ip measured at 4 hrs post dose; type: functional, organism-based; outline: as §3
[16] = tested on: Mus musculus; assay: Anticonvulsant activity in CF-1 mouse model of subcutaneous pentylenetetrazole-induced seizure assessed as reduction in convulsions at 100 mg/kg, ip measured at 0.5 hrs post dose; type: functional, organism-based; outline: as §3
[17] = tested on: Mus musculus; assay: Anticonvulsant activity in CF-1 mouse model of subcutaneous pentylenetetrazole-induced seizure assessed as reduction in convulsions at 100 mg/kg, ip measured at 4 hrs post dose; type: functional, organism-based; outline: as §3
[18] = tested on: Mus musculus; assay: Anticonvulsant activity in CF-1 mouse model of maximal electroshock-induced seizure assessed as suppression of tonic hind limb extension at 30 mg/kg, ip measured at 4 hrs post dose; type: functional, organism-based; outline: as §2
[19] = tested on: Mus musculus; assay: Anticonvulsant activity in CF-1 mouse model of maximal electroshock-induced seizure assessed as suppression of tonic hind limb extension at 300 mg/kg, ip measured at 0.5 hrs post dose; type: functional, organism-based; outline: as §2
[20] = Neurotoxicity in CF-1 mouse at 100 mg/kg, ip measured after 1 hr by rotarod test; type: toxicity, organism-based; conditions: in vivo; outline: as §1
[21] = tested on: Mus musculus; assay: Anticonvulsant activity in CF-1 mouse model of subcutaneous pentylenetetrazole-induced seizure assessed as reduction in convulsions at 30 mg/kg, ip measured at 0.5 hrs post dose; type: functional, organism-based; outline: as §3
[22] = Mutagenicity in Salmonella typhimurium TA1535 assessed as mutagenicity index at 50 to 500 ug/plate preincubated for 30 mins followed by top agar addition and measured after 48 hrs in presence of liver S9 fraction by Ames test; type: toxicity, subcellular; conditions: salmonella enterica subsp. enterica serovar typhimurium, s9, 48 h
Outline: (§4)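 Ames plate incorporation in S. typhimurium TA100 or TA1535, with or without S9. Overnight culture, compound in DMSO (50–500 µg per plate) and buffer or S9 mix preincubated 30 min at 37 °C, then top agar on glucose minimal agar. Incubated 48 h at 37 °C, revertants counted in triplicate. Vehicle negative control; NaN3 (−S9) and 2AA (+S9) positive controls. MI = revertants with compound / negative-control revertants; MI ≥ 2 with dose-response counts as positive.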

[23] = tested on: Salmonella typhimurium; assay: Antimutagenic activity against Salmonella typhimurium TA1535 assessed as inhibition of NaN3-induced mutation at 100 ug/plate preincubated for 30 mins followed by top agar addition and measured after 48 hrs in presence of liver S9 fraction by Ames test relative to control; type: organism-based; conditions: salmonella enterica subsp. enterica serovar typhimurium, s9, 48 h
[24] = tested on: Salmonella typhimurium; assay: Antimutagenic activity against Salmonella typhimurium TA1535 assessed as inhibition of NaN3-induced mutation at 500 ug/plate preincubated for 30 mins followed by top agar addition and measured after 48 hrs in presence of liver S9 fraction by Ames test relative to control; type: organism-based; conditions: salmonella enterica subsp. enterica serovar typhimurium, s9, 48 h
[25] = tested on: Salmonella typhimurium; assay: Antimutagenic activity against Salmonella typhimurium TA100 assessed as inhibition of NaN3-induced mutation at 250 ug/plate preincubated for 30 mins followed by top agar addition and measured after 48 hrs in presence of liver S9 fraction by Ames test relative to control; type: organism-based; conditions: salmonella enterica subsp. enterica serovar typhimurium, s9, 48 h
[26] = Neurotoxicity in CF-1 mouse at 300 mg/kg, ip measured after 0.5 hrs by rotarod test; type: toxicity, organism-based; conditions: in vivo; outline: as §1
[27] = tested on: Salmonella typhimurium; assay: Antimutagenic activity against Salmonella typhimurium TA100 assessed as inhibition of NaN3-induced mutation at 100 ug/plate preincubated for 30 mins followed by top agar addition and measured after 48 hrs in presence of liver S9 fraction by Ames test relative to control; type: organism-based; conditions: salmonella enterica subsp. enterica serovar typhimurium, s9, 48 h
[28] = Mutagenicity in Salmonella typhimurium TA100 assessed as mutagenicity index at 50 to 500 ug/plate preincubated for 30 mins followed by top agar addition and measured after 48 hrs in absence of liver S9 fraction by Ames test; type: toxicity; conditions: salmonella enterica subsp. enterica serovar typhimurium, s9, 48 h; outline: as §4
[29] = Mutagenicity in Salmonella typhimurium TA100 assessed as mutagenicity index at 50 to 500 ug/plate preincubated for 30 mins followed by top agar addition and measured after 48 hrs in presence of liver S9 fraction by Ames test; type: toxicity, subcellular; conditions: salmonella enterica subsp. enterica serovar typhimurium, s9, 48 h; outline: as §4
[30] = tested on: Salmonella typhimurium; assay: Antimutagenic activity against Salmonella typhimurium TA1535 assessed as inhibition of NaN3-induced mutation at 250 ug/plate preincubated for 30 mins followed by top agar addition and measured after 48 hrs in presence of liver S9 fraction by Ames test relative to control; type: organism-based; conditions: salmonella enterica subsp. enterica serovar typhimurium, s9, 48 h
[31] = Mutagenicity in Salmonella typhimurium TA1535 assessed as mutagenicity index at 50 to 500 ug/plate preincubated for 30 mins followed by top agar addition and measured after 48 hrs in absence of liver S9 fraction by Ames test; type: toxicity; conditions: salmonella enterica subsp. enterica serovar typhimurium, s9, 48 h; outline: as §4
[32] = tested on: Salmonella typhimurium; assay: Antimutagenic activity against Salmonella typhimurium TA100 assessed as inhibition of NaN3-induced mutation at 500 ug/plate preincubated for 30 mins followed by top agar addition and measured after 48 hrs in presence of liver S9 fraction by Ames test relative to control; type: organism-based; conditions: salmonella enterica subsp. enterica serovar typhimurium, s9, 48 h
[33] = tested on: Salmonella typhimurium; assay: Antimutagenic activity against Salmonella typhimurium TA100 assessed as inhibition of NaN3-induced mutation at 50 ug/plate preincubated for 30 mins followed by top agar addition and measured after 48 hrs in presence of liver S9 fraction by Ames test relative to control; type: organism-based; conditions: salmonella enterica subsp. enterica serovar typhimurium, s9, 48 h
[34] = tested on: Salmonella typhimurium; assay: Antimutagenic activity against Salmonella typhimurium TA1535 assessed as inhibition of NaN3-induced mutation at 50 ug/plate preincubated for 30 mins followed by top agar addition and measured after 48 hrs in presence of liver S9 fraction by Ames test relative to control; type: organism-based; conditions: salmonella enterica subsp. enterica serovar typhimurium, s9, 48 h

SMILES | Activity [3] | Activity [5] | Activity [7] | Activity [8] | Activity [9] | Activity [10] | Activity [11] | Activity [12] | Activity [13] | Activity [14] | Activity [15] | Activity [16] | Activity [17] | Activity [18] | Activity [19] | Activity [21] | further results
CCC(NC(=O)COc1c(C)cc(C)cc1C)C(N)=O (stereo not given) | Non-Toxic | inactive | inactive | inactive | inactive | Non-Toxic | Non-Toxic | inactive | Non-Toxic | inactive | inactive | inactive | inactive | inactive | Active | inactive | Activity [1]: Non-Toxic; Activity [2]: inactive; Activity [4]: inactive; Activity [6]: Non-Toxic; Activity [20]: Non-Toxic
Cc1cccc(C)c1OCC(=O)NCC(O)c1ccccc1 (stereo not given) | Non-Toxic | inactive | inactive | inactive | inactive | Non-Toxic | Non-Toxic | inactive | Non-Toxic | inactive | inactive | inactive | inactive | inactive | inactive | inactive | Activity index [22]: 0.7 to 1.7; inhibition (INH) [23]: 45%; inhibition (INH) [24]: 13%; inhibition (INH) [25]: 51%; Activity [26]: Non-Toxic; inhibition (INH) [27]: 45%; Activity index [28]: 0.7 to 1.7; Activity index [29]: 0.7 to 1.7; inhibition (INH) [30]: 35%; Activity index [31]: 0.7 to 1.7; inhibition (INH) [32]: 41%; inhibition (INH) [33]: 17%; inhibition (INH) [34]: 58%
